Experimental findings from PubChem BioAssay are described below.

What is called viability is a read-out of living cells in per cent, often relative to untreated cells. In general, inhibition refers to the drop in the measured response relative to a control, in per cent.

Test [1] is described as follows: Her2 expression decrease, cell viability multiplex – SKBR3 breast tumor cells, AlphaScreen, ATP viability, primary screen (AID 461;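 active = Her2 level under about 52% in both replicate screens, with viability over 70% of control, limit read from the data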;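 as to Her2 level: lower value means less Her2 protein in the cells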;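 as to viability: percent of carrier control wells set as 100% viability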). As to conditions: SKBR3 Her2 protein level, 18-24 h, measured here: SKBR3 viability, ATP luminescence, at 10 µM.
The target of test [2] is Receptor tyrosine-protein kinase erbB-2 (Homo sapiens) (UniProt P04626). The test is described as above. Conditions: 18-24 h, at 10 µM, stronger effect = lower value.
Sequence of Receptor tyrosine-protein kinase erbB-2 (Homo sapiens) (P04626 whole entry, looked up): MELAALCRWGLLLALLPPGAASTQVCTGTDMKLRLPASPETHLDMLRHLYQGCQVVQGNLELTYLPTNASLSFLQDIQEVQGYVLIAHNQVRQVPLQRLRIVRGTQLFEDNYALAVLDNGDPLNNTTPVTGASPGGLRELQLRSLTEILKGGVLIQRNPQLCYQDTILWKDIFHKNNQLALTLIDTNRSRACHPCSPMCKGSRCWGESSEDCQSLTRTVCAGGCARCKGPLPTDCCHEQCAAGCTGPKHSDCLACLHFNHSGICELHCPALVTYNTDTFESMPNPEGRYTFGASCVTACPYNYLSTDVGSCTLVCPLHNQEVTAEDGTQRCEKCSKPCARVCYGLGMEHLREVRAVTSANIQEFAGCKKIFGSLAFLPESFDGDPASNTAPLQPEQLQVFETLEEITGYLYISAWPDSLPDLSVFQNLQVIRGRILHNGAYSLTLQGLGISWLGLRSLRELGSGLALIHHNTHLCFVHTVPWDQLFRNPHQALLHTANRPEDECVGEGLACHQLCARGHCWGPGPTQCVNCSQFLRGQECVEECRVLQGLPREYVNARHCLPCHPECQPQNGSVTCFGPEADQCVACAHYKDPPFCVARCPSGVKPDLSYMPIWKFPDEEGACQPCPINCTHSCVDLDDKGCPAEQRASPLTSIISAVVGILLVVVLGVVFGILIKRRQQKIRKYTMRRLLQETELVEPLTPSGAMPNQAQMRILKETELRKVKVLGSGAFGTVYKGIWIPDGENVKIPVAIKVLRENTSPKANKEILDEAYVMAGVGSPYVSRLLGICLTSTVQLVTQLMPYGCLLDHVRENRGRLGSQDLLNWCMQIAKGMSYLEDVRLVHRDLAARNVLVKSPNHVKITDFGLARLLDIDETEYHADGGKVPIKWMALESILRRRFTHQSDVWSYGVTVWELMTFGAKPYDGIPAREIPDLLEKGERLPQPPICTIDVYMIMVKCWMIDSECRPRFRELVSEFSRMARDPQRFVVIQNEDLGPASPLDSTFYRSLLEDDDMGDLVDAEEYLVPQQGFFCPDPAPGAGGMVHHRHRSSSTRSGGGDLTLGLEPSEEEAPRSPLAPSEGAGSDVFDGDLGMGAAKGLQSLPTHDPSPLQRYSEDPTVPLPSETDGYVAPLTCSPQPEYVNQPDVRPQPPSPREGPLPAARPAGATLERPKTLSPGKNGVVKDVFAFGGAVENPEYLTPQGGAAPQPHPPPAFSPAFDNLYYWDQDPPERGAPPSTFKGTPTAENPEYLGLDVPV
Test [3] in a line: reduced viability of SK-BR-3 breast cancer cells – cell-based, 24 h, human, pilot screen (AID 572).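 Also: compound exposure lasted between 18 and 24 h rather than exactly 24 h; 100% = carrier-treated control wells.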 Conditions: SK-BR-3 viability, CellTiter-Glo luminescence, at 10 µM, stronger effect = lower value. On the technique in general: Cellular ATP, detected with luciferase, serves as a proxy for viable cell number.
Test [4] can be described thus: HUVEC growth inhibition – cell-based, human, primary screen (AID 575;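 active = viability at or below 30% in both replicate assays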;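 also: 100% = median of untreated cell wells with 0.1% DMSO on each plate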). As to conditions: HUVEC proliferation, CellTiter-Glo luminescence, 72 h; at 10 µM; stronger effect = lower value. The procedure, abridged:
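Assay system: primary human umbilical vein endothelial cells / Buffer or medium: endothelial basal medium with 2% FBS plus growth supplements / Compound dosing: one dose, 10 µM final, 0.1% DMSO / Timing: 72 h treatment at 37 °C / Signal: CTG luminescence / Benchmarks: 32 DMSO-only cell-control wells (high), 32 MePR drug-control wells (low) per plate / Plate: collagen-coated 384-well format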

The nature of test [5]: H69AR cell proliferation blockers – human, duplicate replicates, primary screen (AID 580;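 active = viability at or under a set limit in both replicates, limit being median viability minus 3 SD, cut at about 48% in these data, passing the limit was not always enough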;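 also: 100% = mean luminescence of untreated wells and 0% = no signal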). As to conditions: H69AR lung tumor cells viability, ATP luminescence, 72 h; at 10 µM; stronger effect = lower value.
Test [6] can be described thus: MRP1 drug-resistance reversers in H69AR cells – cell-based, doxorubicin co-treatment, pilot screen (AID 601;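 active = viability loss from added drug above about 55%, and viability with drug at most 40%, in both replicates, limit read from the data, passing the limit was not always enough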). Conditions: CellTiter-Glo, 72 h, at 10 µM; for differential viability (reversal): stronger effect = higher value.
A short description of test [7]: yeast transport mutant growth inhibition pilot in 384-well plates, post-Golgi transport modulator project (AID 636; in the data active = inhibition above about 31%). Conditions: absorbance 615 nm, about 18 h, stronger effect = higher value.
Test [8] can be described thus: growth suppression of yeast trafficking mutant, preliminary HTS, modulators of trafficking downstream of Golgi apparatus project, 1536-format plate, OD 615 nm (AID 637; in the data active = inhibition above about 30%). As to conditions: yeast transport mutant growth, absorbance 615 nm, 18 h; stronger effect = higher value.
Setting [9] is: H69AR cells + 2 uM doxorubicin, measured here: viability with 2 uM doxorubicin, stronger effect = lower value.
The mark [10] stands for this setting: H69AR cells, compound alone cytotoxicity.

Activity calls are given as the source filed them.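 The calls were made as follows, unless noted: active = viability at or below 10% of carrier control in both of two separate runs; inconclusive = viability at or below 10% in only one of the two runs; inactive = the rest.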

In the case of `CN(C)c1ccc(C(=O)OCC(=O)NC2CCCCC2)cc1`, the viability in test [1] is 106%; in test [3], 106% (inactive); in test [4], 98.1% (inactive); in test [5], 91.5% (inactive); in test [6] (setting [9]) it was 82.9%; in test [6] (setting [10]), 91.5%. For the same compound, the Her2 level in test [2] was 97% (inactive). Besides, the differential viability (reversal) in test [6] (H69AR cells + 2 uM doxorubicin) was 8.63% (inactive). Besides, the inhibition was -5.6% (inactive) in test [7] and 5.81% (inactive) in test [8].
As to `CCOc1cc2oc(=O)c3c(c2cc1Cl)CCC3`, the viability in test [1] is 106%; in test [3], 106% (inactive); in test [4], 102% (inactive); in test [5], 85.6% (inactive); in test [6] (setting [9]) it was 77.5%; in test [6] (setting [10]), 85.6%. Further, the Her2 level in test [2] was 96% (inactive). Moreover, the differential viability (reversal) in test [6] (H69AR cells + 2 uM doxorubicin) is 8.13% (inactive). For the same compound, the inhibition in test [7] was -3.84% (inactive); in test [8], 2.38% (inactive).
For the compound `Cc1c(NC(=O)c2ccc(COc3ccc4ccccc4c3)o2)c(=O)n(-c2ccccc2)n1C`, the viability was 88.5% in test [1]; 88.5% (inactive) in test [3]; 91.2% (inactive) in test [4]; 99% (inactive) in test [5]; 85.3% in test [6] (setting [9]); 99% in test [6] (setting [10]). Further, the Her2 level in test [2] is 91% (inactive). The differential viability (reversal) in test [6] (H69AR cells + 2 uM doxorubicin) is 13.7% (inactive). Further, the inhibition in test [7] was -5.47% (inactive); in test [8] it was -5.9% (inactive).
For the compound `Cc1nc2sc(C(c3cccc(F)c3)N3CCC(C)CC3)c(O)n2n1` (stereo not given), the viability in test [1] was 88%; in test [3], 88% (inactive); in test [4] it was 101% (inactive); in test [5] it was 96.3% (inactive); in test [6] (setting [9]), 86.7%; in test [6] (setting [10]), 96.3%. Moreover, in test [2], the Her2 level was 77% (inactive). The differential viability (reversal) in test [6] (H69AR cells + 2 uM doxorubicin) is 9.65% (inactive). The values for the inhibition in test [7] and in test [8] were -6.71% (inactive) and 1.75% (inactive), respectively.
Turning to `CC(C)(C)c1cc(NS(=O)(=O)c2ccc3c(c2)OCCO3)on1`, the viability is 131% in test [1]; 131% (inactive) in test [3]; 98.1% (inactive) in test [4]; 89.6% (inactive) in test [5]; 93% in test [6] (setting [9]); 89.6% in test [6] (setting [10]). Also, the Her2 level in test [2] was 88% (inactive). In addition, the differential viability (reversal) in test [6] (H69AR cells + 2 uM doxorubicin) was -3.41% (inactive). Also, the inhibition in test [7] is -1.3% (inactive); in test [8], 5.24% (inactive).
On to `O=C1COc2ccc(C(=O)COC(=O)CCc3ccc(S(=O)(=O)N4CCOCC4)cc3)cc2N1`, for which the viability is 105% in test [1]; 105% (inactive) in test [3]; 80.3% (inactive) in test [4]; 79% (inactive) in test [5]; 89.4% in test [6] (setting [9]); 79% in test [6] (setting [10]). For the same compound, the Her2 level in test [2] is 98% (inactive). In addition, in test [6] (H69AR cells + 2 uM doxorubicin), the differential viability (reversal) was -10.4% (inactive). Also, the inhibition in test [7] is 2.69% (inactive); in test [8], 1.67% (inactive).
For `O=C(CSc1nc2cc(Cl)ccc2s1)N1CCN(C(=O)c2ccco2)CC1`, the viability in test [1] was 91%; in test [3] it was 91% (inactive); in test [4], 91.6% (inactive); in test [5], 100% (inactive); in test [6] (setting [9]) it was 99.5%; in test [6] (setting [10]), 100%. The Her2 level in test [2] was 84.5% (inactive). In test [6] (H69AR cells + 2 uM doxorubicin), the differential viability (reversal) is 0.815% (inactive). In addition, the inhibition was -3.87% (inactive) in test [7] and 0.97% (inactive) in test [8].
For the compound `CC1CCCN(C(=O)CN2CCN(C(=O)c3ccco3)CC2)C1` (stereo not given), the viability in test [1] was 95.5%; in test [3], 95.5% (inactive); in test [4], 91.2% (inactive); in test [5] it was 93.2% (inactive); in test [6] (setting [9]) it was 81.6%; in test [6] (setting [10]), 93.2%. Besides, in test [2], the Her2 level was 89.5% (inactive). In addition, the differential viability (reversal) in test [6] (H69AR cells + 2 uM doxorubicin) is 11.7% (inactive). The inhibition was -4.13% (inactive) in test [7] and -1.8% (inactive) in test [8].
Turning to `CC(C)Oc1cccc(-c2cc(C(=O)N3CCN(S(C)(=O)=O)CC3)c3ccccc3n2)c1`, the viability in test [1] is 90.5%; in test [3] it was 90.5% (inactive); in test [4], 64% (inactive); in test [5], 65.7% (inactive); in test [6] (setting [9]), 75.4%; in test [6] (setting [10]) it was 65.7%. Besides, in test [2], the Her2 level was 94% (inactive). Also, the differential viability (reversal) in test [6] (H69AR cells + 2 uM doxorubicin) was -9.72% (inactive). In addition, the inhibition was -1.84% (inactive) in test [7] and -6.03% (inactive) in test [8].
Consider `COc1cccc(-n2nnc3c(=O)n(Cc4cccc(F)c4)cnc32)c1`, for which the viability in test [1] is 96.5%; in test [3], 96.5% (inactive); in test [4], 91.7% (inactive); in test [5], 99.9% (inactive); in test [6] (setting [9]), 94.6%; in test [6] (setting [10]), 99.9%. Also, the Her2 level in test [2] was 104% (inactive). Also, the differential viability (reversal) in test [6] (H69AR cells + 2 uM doxorubicin) was 5.36% (inactive). Besides, the inhibition in test [7] is -2.7% (inactive); in test [8], 16.8% (inactive).
With `O=C(Nc1cccc2ncccc12)c1ccc2c(c1)OCCO2`, the viability was 84% in test [1]; 84% (inactive) in test [3]; 100% (inactive) in test [4]; 104% (inactive) in test [5]; 92.1% in test [6] (setting [9]); 104% in test [6] (setting [10]). Also, the Her2 level in test [2] is 104% (inactive). Further, the differential viability (reversal) in test [6] (H69AR cells + 2 uM doxorubicin) is 11.7% (inactive). For the same compound, the inhibition in test [7] is -1.17% (inactive); in test [8], -3% (inactive).
Regarding `O=C(NCCc1ccccc1)C1CCCN(S(=O)(=O)c2cccs2)C1` (stereo not given), the viability in test [1] is 89%; in test [3], 89% (inactive); in test [4], 112% (inactive); in test [5], 93.8% (inactive); in test [6] (setting [9]) it was 86.7%; in test [6] (setting [10]), 93.8%. The Her2 level in test [2] was 91% (inactive). For the same compound, the differential viability (reversal) in test [6] (H69AR cells + 2 uM doxorubicin) was 7.11% (inactive). For the same compound, the inhibition in test [7] is 1.79% (inactive); in test [8], -0.33% (inactive).
As for `Nc1nnc(SCCOc2ccccc2)s1`, the viability in test [1] is 86.5%; in test [3], 86.5% (inactive); in test [4] it was 72.1% (inactive); in test [5], 97.4% (inactive); in test [6] (setting [9]) it was 88.2%; in test [6] (setting [10]) it was 97.4%. The Her2 level in test [2] is 80% (inactive). For the same compound, in test [6] (H69AR cells + 2 uM doxorubicin), the differential viability (reversal) was 9.2% (inactive). Further, the inhibition in test [7] is -3.82% (inactive); in test [8], -2.73% (inactive).
For the compound `CCOC(=O)Cn1c(CN2CCOCC2)nc2c1c(=O)[nH]c(=O)n2C`, the viability in test [1] was 95%; in test [3], 95% (inactive); in test [4], 97.5% (inactive); in test [5], 99.7% (inactive); in test [6] (setting [9]) it was 99.5%; in test [6] (setting [10]), 99.7%. The Her2 level in test [2] was 109% (inactive). Moreover, in test [6] (H69AR cells + 2 uM doxorubicin), the differential viability (reversal) was 0.165% (inactive). Further, the inhibition in test [7] was -3.72% (inactive); in test [8], -0.67% (inactive).
With `COc1ccc(-n2nc(C(=O)NCC(=O)NCC3CCCO3)c3ccccc3c2=O)cc1` (stereo not given), the viability is 120% in test [1]; 120% (inactive) in test [3]; 103% (inactive) in test [4]; 85.5% (inactive) in test [5]; 92.2% in test [6] (setting [9]); 85.5% in test [6] (setting [10]). Also, the Her2 level in test [2] is 86.5% (inactive). Also, the differential viability (reversal) in test [6] (H69AR cells + 2 uM doxorubicin) was -6.73% (inactive). Further, the inhibition in test [7] was -0.78% (inactive); in test [8] it was 1.15% (inactive).
For the compound `O=S(=O)(c1ccc(OCC(O)CN2CCN(c3ccccc3)CC2)cc1)N1CCOCC1` (stereo not given), the viability in test [1] is 100%; in test [3], 100% (inactive); in test [4], 110% (inactive); in test [5] it was 96.4% (inactive); in test [6] (setting [9]) it was 91.2%; in test [6] (setting [10]), 96.4%. In addition, in test [2], the Her2 level is 90% (inactive). Besides, the differential viability (reversal) in test [6] (H69AR cells + 2 uM doxorubicin) is 5.24% (inactive). Moreover, the inhibition in test [7] was -7.57% (inactive); in test [8] it was -3.67% (inactive).
